Laboratory results published in ChEMBL document CHEMBL2384906, “Biological activity, design, synthesis and structure activity relationship of some novel derivatives of curcumin containing sulfonamides” (Eur J Med Chem, 2013).
Converted amounts (≈) assume the structure as drawn. The source made the active and inactive calls. The calls are words filed in the database; no cut-off is given here.

What was measured:
[1] = test system: Trichoderma viride; test: Antifungal activity against Trichoderma viride MTCC 1107 assessed as zone of inhibition at 20 uM after 48 hrs by disc diffusion method; assay type: functional; settings: MTCC 1107, 48 h, read-out: IZ
In short: (§1)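 Spores from 4-day potato dextrose agar cultures, suspended in sterile water at 1.5 × 10⁵ CFU/mL. 0.2 mL was spread on potato dextrose agar. 5 mm filter-paper discs soaked with test compound were laid on the lawn. Incubation was 48 h at 28 °C, then the inhibition zone was measured in mm. Fluconazole was the positive control and acetone the negative control.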

[2] = test system: Curvularia lunata; test: Antifungal activity against Curvularia lunata MTCC 581 assessed as zone of inhibition at 80 uM after 48 hrs by disc diffusion method; assay type: functional; settings: MTCC 581, 48 h, read-out: IZ; in short: as §1
[3] = test system: Aspergillus niger; test: Antifungal activity against Aspergillus niger MTCC 1108 assessed as zone of inhibition at 80 uM after 48 hrs by disc diffusion method; assay type: functional; settings: MTCC 1108, 48 h, read-out: IZ; in short: as §1
[4] = test system: Pseudomonas aeruginosa; test: Antimicrobial activity against Pseudomonas aeruginosa ATCC 15499 after 24 hrs by broth micro serial dilution method; assay type: functional; settings: ATCC 15499, 24 h
In short: (§2)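 This was broth microdilution in autoclaved Mueller-Hinton broth. 150 µL of compound per well was serially diluted […], and 50 µL of test organism was added. Plates were incubated 24 h at 37 °C and optical density was read.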

[5] = test system: Pseudomonas aeruginosa; test: Antimicrobial activity against Pseudomonas aeruginosa ATCC 15499 assessed as diameter of inhibition zone at 80 uM after 24 hrs by Kirby -Baur disc diffusion method; assay type: functional; settings: ATCC 15499, 24 h, read-out: DIZ
In short: (§3)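 Kirby-Bauer disc diffusion was used. Acetone stocks (160 µM) were serially doubled down to 80, 40 and 20 µM. 4 µL of each went onto 5 mm sterile paper discs, which were dried 30 min at 50 °C. Inoculum was 1.5 × 10⁸ CFU/mL diluted to 3 × 10² CFU/mL, and 50 µL was spread on Mueller-Hinton agar. After 24 h at 37 °C the inhibition-zone diameter was measured. Ciprofloxacin served as positive control.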

[6] = test system: Trichoderma viride; test: Antifungal activity against Trichoderma viride MTCC 1107 assessed as zone of inhibition at 40 uM after 48 hrs by disc diffusion method; assay type: functional; settings: MTCC 1107, 48 h, read-out: IZ; in short: as §1
[7] = test system: Escherichia coli; test: Antimicrobial activity against Escherichia coli ATCC 35218 assessed as diameter of inhibition zone at 20 uM after 24 hrs by Kirby -Baur disc diffusion method; assay type: functional; settings: ATCC 35218, 24 h, read-out: DIZ; in short: as §3
[8] = test system: Escherichia coli; test: Antimicrobial activity against Escherichia coli ATCC 35218 after 24 hrs by broth micro serial dilution method; assay type: functional; settings: ATCC 35218, 24 h; in short: as §2
[9] = test system: Escherichia coli; test: Antimicrobial activity against Escherichia coli ATCC 35218 assessed as diameter of inhibition zone at 80 uM after 24 hrs by Kirby -Baur disc diffusion method; assay type: functional; settings: ATCC 35218, 24 h, read-out: DIZ; in short: as §3
[10] = test system: Bacillus cereus; test: Antimicrobial activity against Bacillus cereus MTCC 7350 after 24 hrs by broth micro serial dilution method; assay type: functional; settings: MTCC 7350, 24 h; in short: as §2
[11] = test system: Staphylococcus aureus; test: Antimicrobial activity against Staphylococcus aureus ATCC 11632 assessed as diameter of inhibition zone at 40 uM after 24 hrs by Kirby -Baur disc diffusion method; assay type: functional; settings: ATCC 11632, 24 h, read-out: DIZ; in short: as §3
[12] = test system: HeLa; test: Cytotoxicity against human HeLa cells after 24 hrs by MTT assay; assay type: functional, cell-based
In short: (§4)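 The MTT assay seeded 5 × 10⁴ cells per well and grew them 24 h in RPMI 1640 with compound at 2.5–200 µM. Medium without cells was the blank and adriamycin the positive control. MTT was added for 4 h at 37 °C, formazan was solubilised, and absorbance was read at 570 nm. IC50 is the concentration that cuts viability 50% against untreated cells.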

[13] = test system: Mus musculus; test: Antiinflammatory activity in mouse assessed as inhibition of carrageenan-induced increase in paw volume at 200 mg/kg administered 1 hr prior to carrageenan challenge measured after 3 hrs relative to control; assay type: functional
In short: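 Mice were fasted 2 h and placed in groups of five. Controls received saline i.p. Phenylbutazone was given at 100 mg/kg i.p., curcumin at 200 mg/kg i.p., and derivatives at 200 mg/kg. After 1 h, 0.1 mL of 1% carrageenan in saline was injected subplantar into the right hind paw. Paw volume was followed by plethysmometer for 3 h, and % inhibition was calculated as (Vc − Vt)/Vc × 100.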

[14] = test system: Aspergillus flavus; test: Antifungal activity against Aspergillus flavus MTCC 1021 assessed as zone of inhibition at 20 uM after 48 hrs by disc diffusion method; assay type: functional; in short: as §1
[15] = test system: Curvularia lunata; test: Antifungal activity against Curvularia lunata MTCC 581 after 48 hrs; assay type: functional; settings: MTCC 581, 48 h
[16] = test system: Bacillus cereus; test: Antimicrobial activity against Bacillus cereus MTCC 7350 assessed as diameter of inhibition zone at 20 uM after 24 hrs by Kirby -Baur disc diffusion method; assay type: functional; settings: MTCC 7350, 24 h, read-out: DIZ; in short: as §3
[17] = test system: Aspergillus niger; test: Antifungal activity against Aspergillus niger MTCC 1108 assessed as zone of inhibition at 20 uM after 48 hrs by disc diffusion method; assay type: functional; in short: as §1
[18] = test system: Bacillus cereus; test: Antimicrobial activity against Bacillus cereus MTCC 7350 assessed as diameter of inhibition zone at 40 uM after 24 hrs by Kirby -Baur disc diffusion method; assay type: functional; settings: MTCC 7350, 24 h, read-out: DIZ; in short: as §3
[19] = test system: Aspergillus niger; test: Antifungal activity against Aspergillus niger MTCC 1108 after 48 hrs; assay type: functional; settings: MTCC 1108, 48 h
[20] = test system: Staphylococcus aureus; test: Antimicrobial activity against Staphylococcus aureus ATCC 11632 assessed as diameter of inhibition zone at 80 uM after 24 hrs by Kirby -Baur disc diffusion method; assay type: functional; settings: ATCC 11632, 24 h, read-out: DIZ; in short: as §3
[21] = test system: Curvularia lunata; test: Antifungal activity against Curvularia lunata MTCC 581 assessed as zone of inhibition at 40 uM after 48 hrs by disc diffusion method; assay type: functional; settings: MTCC 581, 48 h, read-out: IZ; in short: as §1
[22] = test system: Aspergillus flavus; test: Antifungal activity against Aspergillus flavus MTCC 1021 assessed as zone of inhibition at 40 uM after 48 hrs by disc diffusion method; assay type: functional; in short: as §1
[23] = test system: QG-56; test: Cytotoxicity against human QG56 cells after 24 hrs by MTT assay; assay type: functional, cell-based; in short: as §4
[24] = test system: Pseudomonas aeruginosa; test: Antimicrobial activity against Pseudomonas aeruginosa ATCC 15499 assessed as diameter of inhibition zone at 40 uM after 24 hrs by Kirby -Baur disc diffusion method; assay type: functional; settings: ATCC 15499, 24 h, read-out: DIZ; in short: as §3
[25] = test system: Escherichia coli; test: Antimicrobial activity against Escherichia coli ATCC 35218 assessed as diameter of inhibition zone at 40 uM after 24 hrs by Kirby -Baur disc diffusion method; assay type: functional; settings: ATCC 35218, 24 h, read-out: DIZ; in short: as §3
[26] = test system: HepG2; test: Cytotoxicity against human HepG2 cells after 24 hrs by MTT assay; assay type: functional, cell-based; in short: as §4
[27] = test system: Salmonella typhi; test: Antimicrobial activity against Salmonella typhi ATCC 23564 after 24 hrs by broth micro serial dilution method; assay type: functional, Salmonella enterica subsp. enterica serovar Typhi; settings: Salmonella enterica, ATCC 23564, 24 h
[28] = test system: Salmonella typhi; test: Antimicrobial activity against Salmonella typhi ATCC 23564 assessed as diameter of inhibition zone at 40 uM after 24 hrs by Kirby -Baur disc diffusion method; assay type: functional, Salmonella enterica subsp. enterica serovar Typhi; settings: Salmonella enterica, ATCC 23564, 24 h; read-out: DIZ
[29] = test system: Curvularia lunata; test: Antifungal activity against Curvularia lunata MTCC 581 assessed as zone of inhibition at 20 uM after 48 hrs by disc diffusion method; assay type: functional; settings: MTCC 581, 48 h, read-out: IZ; in short: as §1
[30] = test system: Aspergillus niger; test: Antifungal activity against Aspergillus niger MTCC 1108 assessed as zone of inhibition at 40 uM after 48 hrs by disc diffusion method; assay type: functional; in short: as §1
[31] = test system: Aspergillus flavus; test: Antifungal activity against Aspergillus flavus MTCC 1021 after 48 hrs; assay type: functional; settings: MTCC 1021, 48 h
[32] = test system: Staphylococcus aureus; test: Antimicrobial activity against Staphylococcus aureus ATCC 11632 after 24 hrs by broth micro serial dilution method; assay type: functional; settings: ATCC 11632, 24 h; in short: as §2
[33] = test system: Pseudomonas aeruginosa; test: Antimicrobial activity against Pseudomonas aeruginosa ATCC 15499 assessed as diameter of inhibition zone at 20 uM after 24 hrs by Kirby -Baur disc diffusion method; assay type: functional; settings: ATCC 15499, 24 h, read-out: DIZ; in short: as §3
[34] = test system: Aspergillus flavus; test: Antifungal activity against Aspergillus flavus MTCC 1021 assessed as zone of inhibition at 80 uM after 48 hrs by disc diffusion method; assay type: functional; settings: MTCC 1021, 48 h, read-out: IZ; in short: as §1
[35] = test system: Bacillus cereus; test: Antimicrobial activity against Bacillus cereus MTCC 7350 assessed as diameter of inhibition zone at 80 uM after 24 hrs by Kirby -Baur disc diffusion method; assay type: functional; settings: MTCC 7350, 24 h, read-out: DIZ; in short: as §3
[36] = test system: HCT-116; test: Cytotoxicity against human HCT116 cells after 24 hrs by MTT assay; assay type: functional, cell-based; in short: as §4
[37] = test system: Staphylococcus aureus; test: Antimicrobial activity against Staphylococcus aureus ATCC 11632 assessed as diameter of inhibition zone at 20 uM after 24 hrs by Kirby -Baur disc diffusion method; assay type: functional; settings: ATCC 11632, 24 h, read-out: DIZ; in short: as §3
[38] = test system: Trichoderma viride; test: Antifungal activity against Trichoderma viride MTCC 1107 assessed as zone of inhibition at 80 uM after 48 hrs by disc diffusion method; assay type: functional; settings: MTCC 1107, 48 h, read-out: IZ; in short: as §1
[39] = test system: Salmonella typhi; test: Antimicrobial activity against Salmonella typhi ATCC 23564 assessed as diameter of inhibition zone at 80 uM after 24 hrs by Kirby -Baur disc diffusion method; assay type: functional, Salmonella enterica subsp. enterica serovar Typhi; settings: Salmonella enterica, ATCC 23564, 24 h; read-out: DIZ
[40] = test system: Salmonella typhi; test: Antimicrobial activity against Salmonella typhi ATCC 23564 assessed as diameter of inhibition zone at 20 uM after 24 hrs by Kirby -Baur disc diffusion method; assay type: functional, Salmonella enterica subsp. enterica serovar Typhi; settings: Salmonella enterica, ATCC 23564, 24 h; read-out: DIZ
[41] = test system: Trichoderma viride; test: Antifungal activity against Trichoderma viride MTCC 1107 after 48 hrs; assay type: functional; settings: MTCC 1107, 48 h

Compound: COc1cc(/C=C/C(CC(/C=C/c2ccc(O)c(OC)c2)=N/c2ccc(S(=O)(=O)Nc3cc(C)on3)cc2)=N\c2ccc(S(=O)(=O)Nc3cc(C)on3)cc2)ccc1O
- zone of inhibition at 20 µM [1]: 9 mm
- zone of inhibition at 80 µM [2]: 11 mm
- zone of inhibition at 80 µM [3]: 10 mm
- MIC [4]: 40 µM (≈ 33.6 µg/mL)
- zone of inhibition at 80 µM [5]: 26 mm
- zone of inhibition at 40 µM [6]: 11 mm
- zone of inhibition at 20 µM [7]: 18 mm
- MIC [8]: 20 µM (≈ 16.8 µg/mL)
- zone of inhibition at 80 µM [9]: 23 mm
- MIC [10]: 40 µM (≈ 33.6 µg/mL)
- zone of inhibition at 40 µM [11]: 21 mm
- IC50 [12]: 100 µM
- inhibition in vivo at 200 mg/kg [13]: 8%
- inhibition zone (IZ) [14]: inactive
- MIC [15]: 40 µM (≈ 33.6 µg/mL)
- zone of inhibition at 20 µM [16]: 11 mm
- inhibition zone (IZ) [17]: inactive
- zone of inhibition at 40 µM [18]: 16 mm
- MIC [19]: > 80 µM
- zone of inhibition at 80 µM [20]: 24 mm
- zone of inhibition at 40 µM [21]: 10 mm
- inhibition zone (IZ) [22]: inactive
- IC50 [23]: 100 µM
- zone of inhibition at 40 µM [24]: 21 mm
- zone of inhibition at 40 µM [25]: 21 mm
- IC50 [26]: 100 µM
- MIC [27]: 40 µM (≈ 33.6 µg/mL)
- zone of inhibition at 40 µM [28]: 26 mm
- zone of inhibition at 20 µM [29]: 9 mm
- inhibition zone (IZ) [30]: inactive
- MIC [31]: > 80 µM
- MIC [32]: 40 µM (≈ 33.6 µg/mL)
- zone of inhibition at 20 µM [33]: 16 mm
- zone of inhibition at 80 µM [34]: 9 mm
- zone of inhibition at 80 µM [35]: 21 mm
- IC50 [36]: 100 µM
- zone of inhibition at 20 µM [37]: 17 mm
- zone of inhibition at 80 µM [38]: 13 mm
- zone of inhibition at 80 µM [39]: 29 mm
- zone of inhibition at 20 µM [40]: 18 mm
- MIC [41]: 40 µM (≈ 33.6 µg/mL)
